Results collected from several papers.
Protocols differ between the studies behind these lines.
Organism: Severe acute respiratory syndrome coronavirus 2

CC(C)(C)[C@]1(O)CCN2C[C@H]3c4ccccc4CCc4cccc(c43)[C@@H]2C1 — IC50 (viral replication; Vero C1008): 6.17 µM
CCN(C)C(=O)Oc1cccc([C@H](C)N(C)C)c1 — IC50 (viral replication, inhibitor; Huh-7): > 2 µM
COc1c(C)c2c(c(O)c1C/C=C(\C)CCC(=O)OCCN1CCOCC1)C(=O)OC2 — IC50 (viral replication, inhibitor; Calu-3; 40 h): 2.15 µM
C[C@]12C=CC(=O)C=C1CC[C@@H]1[C@@H]2[C@@H](O)C[C@@]2(C)[C@H]1C[C@H]1O[C@@H](C3CCCCC3)O[C@]12C(=O)CO — IC50 (viral replication; VeroE6/TMPRSS2): 8.1 µM
Cc1ccc(NC(=O)c2c(N)nc(S[C@@H]3O[C@H](CO)[C@@H](O)[C@H](O)[C@H]3O)[nH]c2=S)cc1 — IC50 (viral replication; Vero C1008; 72 h): 73.7 µM
CC(C)N1CCN(c2ccc(OCC3COC(Cn4cncn4)(c4ccc(Cl)cc4Cl)O3)cc2)CC1 (stereo not shown) — IC50 (viral replication, inhibitor; Vero C1008): 11.9 µM
CN(C)CCCC1(c2ccc(F)cc2)OCc2cc(C#N)ccc21 (stereo not shown) — IC50 (viral replication, inhibitor; A549-ACE2): 3.31 µM
CCC(CC)COC(=O)[C@H](C)N[P@](=O)(OC[C@H]1O[C@@](C#N)(c2ccc3c(N)ncnn23)[C@H](O)[C@@H]1O)Oc1ccccc1 — IC50 (viral replication, inhibitor; Huh-7): 0.006 µM
CCN(CC)CCOc1ccc(C(O)(Cc2ccc(Cl)cc2)c2ccc(C)cc2)cc1 (stereo not shown) — IC50 (viral replication; Vero C1008): 0.759 µM
CCN(CC)CCS(=O)(=O)[C@@H]1CCN2C(=O)c3coc(n3)CC(=O)C[C@H](O)/C=C(C)/C=C/CNC(=O)/C=C/[C@@H](C)[C@@H](C(C)C)OC(=O)[C@@H]12 — IC50 (viral replication, inhibitor; Huh-7): > 2 µM
CCOP(=O)(OCC)N1C/C(=C\c2ccc(F)cc2)C(=O)C2(C1)C(c1ccc(F)cc1)CN(C)C21C(=O)Nc2ccc(Cl)cc21 (stereo not shown) — IC50 (viral replication, inhibitor; Vero C1008; 72 h): 13.5 µM
Fc1ccc([C@@H]2CCNC[C@H]2COc2ccc3c(c2)OCO3)cc1 — IC50 (viral replication, inhibitor; A549-ACE2): 2.51 µM
CC[C@@H](C)[C@@H]1NC(=O)[C@@H]2CCCN2C(=O)[C@H](Cc2ccccc2)N(C)C(=O)[C@H](Cc2ccccc2)NC(=O)[C@H](C(C)C)N(C)C(=O)[C@@H]([C@H](C)CC)OC(=O)[C@H](C(C)(C)O)N(C)C(=O)[C@H](CC(C)C)NC(=O)[C@H](C(C)C)N(C)C1=O — IC50 (viral replication, inhibitor; Calu-3; 40 h): 4.53 µM
CCc1nc(C(N)=O)c(Nc2ccc(N3CCC(N4CCN(C)CC4)CC3)c(OC)c2)nc1NC1CCOCC1 — IC50 (viral replication, inhibitor; Huh-7): 0.255 µM
CC[C@H](C)[C@H]1C(=O)N2CCC[C@H]2C(=O)O[C@H](C(C)(C)C)C[C@@H](C)C[C@H](O)[C@H](C)C2=N[C@@H](CCC(=O)N[C@@H](Cc3ccc(OC)cc3)C(=O)N(C)[C@@H](C)C(=O)N1C)CS2 — IC50 (viral replication, inhibitor; Vero C1008): 0.17 µM
COc1cc2c(cc1OC)C(=O)C(CC1CCN(Cc3ccccc3)CC1)C2 (stereo not shown) — IC50 (viral replication, inhibitor; A549-ACE2): 7.76 µM
Nc1nc(S)[nH]c(=S)c1C(=O)Nc1ccc(Cl)cc1 — IC50 (viral replication; Vero C1008; 72 h): 289 µM
CC(Nc1nc(N2CCNCC2)nc2ccccc12)c1ccccc1N (stereo not shown) — IC50 (viral entry, inhibitor; pseudovirus): 35.5 µM
CC(CN1c2ccccc2Sc2ccccc21)N(C)C (stereo not shown) — IC50 (viral replication, inhibitor; Vero C1008): 9.21 µM
CCN(CC)CCO[C@H]1CC[C@@]2(C)C(=CC[C@@H]3[C@@H]2CC[C@]2(C)C(=O)CC[C@@H]32)C1 — IC50 (viral replication, inhibitor; A549-ACE2): 0.132 µM
O=C(NC1CCN(CCCCC2(C(=O)NCC(F)(F)F)c3ccccc3-c3ccccc32)CC1)c1ccccc1-c1ccc(C(F)(F)F)cc1 — IC50 (viral replication, inhibitor; Huh-7): 0.765 µM
C=C[C@@H]1C[C@]1(NC(=O)[C@@H]1C[C@@H](Oc2ncc(OC)c3ccc(Cl)cc23)CN1C(=O)[C@@H](NC(=O)OC(C)(C)C)C(C)(C)C)C(=O)NS(=O)(=O)C1CC1 — IC50 (viral replication; HEK-293T): 48.4 µM
